High-throughput results from PubChem.
The list is not random: actives were taken first. Their share in the collection is about 3.1%.
SENP8 block-1 – SENP8 protease inhibitors, primary screen, biochemical, luminescence. Sentrin-specific protease 8 (Homo sapiens), Q96LD8. purified SENP8, Z-RLRGG-aminoluciferin cleavage. inhibition, % at 10 µM. 330,000 compounds, 1.2% hits; in the data active = inhibition above about 50%
UBC13 inh – UBC13 polyubiquitin chain formation inhibitors, primary screen, biochemical, TR-FRET, uHTS; inhibition, % at 20 µM; 330,000 compounds, 0.47% hits; AID 485273, 2010; in the data active = inhibition above about 45%, passing the limit was not always enough
Target sequence (P61088 whole entry, looked up): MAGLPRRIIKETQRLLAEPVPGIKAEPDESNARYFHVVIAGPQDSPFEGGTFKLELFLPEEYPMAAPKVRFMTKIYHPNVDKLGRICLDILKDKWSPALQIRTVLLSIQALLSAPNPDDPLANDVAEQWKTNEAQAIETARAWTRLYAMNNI
SENP8 block-2 – human SENP8 protease inhibitors, primary screen, biochemical, fluorescence, Nedd8 protein substrate, uHTS; Sentrin-specific protease 8 (Homo sapiens), Q96LD8; recombinant SENP8; inhibition, % at 20 µM; 360,000 compounds, 0.64% hits; AID 602440, 2012; in the data active = inhibition mostly above about 40%, no sharp cut-off; inactive = mostly below about 27%
SENP6 block – SENP6 protease inhibitors, primary screen, biochemical, luminescence, uHTS. Sentrin-specific protease 6 (Homo sapiens), Q9GZR1. Recombinant SENP6 catalytic domain, aminoluciferin luminescence. inhibition, % at 10 µM. 330,000 compounds, 1.8% hits. AID 2599, 2010;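 active = inhibition above about 50% at the single tested dose, limit read from the data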;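 note: plate controls were DMSO wells with enzyme for no effect and DMSO wells lacking enzyme for full effect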
Target sequence (Q9GZR1 628-1112 limits assumed): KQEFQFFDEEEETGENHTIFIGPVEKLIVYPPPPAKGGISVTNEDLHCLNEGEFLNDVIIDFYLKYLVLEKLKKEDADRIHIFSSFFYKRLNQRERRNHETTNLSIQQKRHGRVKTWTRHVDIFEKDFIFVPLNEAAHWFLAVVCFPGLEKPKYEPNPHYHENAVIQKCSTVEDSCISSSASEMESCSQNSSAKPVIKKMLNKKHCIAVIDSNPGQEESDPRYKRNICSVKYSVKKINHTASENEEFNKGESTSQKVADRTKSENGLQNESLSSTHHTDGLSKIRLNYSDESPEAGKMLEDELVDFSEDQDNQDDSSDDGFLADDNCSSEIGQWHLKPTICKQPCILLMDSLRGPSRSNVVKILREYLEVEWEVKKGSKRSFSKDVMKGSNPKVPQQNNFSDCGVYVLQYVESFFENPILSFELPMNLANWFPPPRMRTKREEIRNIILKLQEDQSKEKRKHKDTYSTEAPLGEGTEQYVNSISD
SENP7 inh – SENP7 protease inhibitors, primary screen, biochemical, luminescence, uHTS; 330,000 compounds, 1.5% hits; inhibition, % at 5 µM; Sentrin-specific protease 7 (Homo sapiens), Q9BQF6; recombinant SENP7, Z-RLRGG-aminoluciferin luminescence, 40 min;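 active = inhibition above about 50% at the single test dose, limit read from the data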;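 note: plate controls were DMSO with enzyme for no effect and no enzyme buffer wells for full effect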
Apaf1 inhib – inhibitors of human Apaf-1 apoptosome, primary screen, biochemical, DEVD-Rh110 fluorescence, uHTS. reconstituted apoptosome caspase-3 activity. inhibition, % at 20 µM. 330,000 compounds, 0.71% hits; active = inhibition of at least 40% at 20 µM;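 note: plate controls were DMSO wells for no effect and DEVD-CHO caspase inhibitor wells for full effect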
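Material: reconstituted apoptosome with Apaf-1, cytochrome c, caspase-9, procaspase-3, dATP; medium: pH 7.5 Hepes buffer with CHAPS, BSA, DTT; also added: cytochrome c and DEVD-Rh110 substrate; timing: 30 min plus 50 min, RT; signal: Rh110 fluorescence intensity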
SENP8 conf – SENP8 protease inhibitors, retest, confirmation, biochemical, luminescence, single concentration; AID 488912, 2010; inhibition, % at 12.5 µM; shares compounds with SENP7 inh; 6,200 compounds, 40% hits; Recombinant SENP8, Z-RLRGG-aminoluciferin luminescence, 60 min;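 active = mean inhibition across replicates above about 50%, limit read from the data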
SENP6 conf – SENP6 protease inhibitors, confirmation, biochemical, luminescence, single concentration | shares compounds with SENP7 inh | recombinant SENP6, Z-RLRGG-aminoluciferin luminescence | inhibition, % at 12.5 µM | 6,200 compounds, 58% hits | AID 488915, 2010
SENP7 confirm – SENP7 protease inhibitors, retest, confirmation, biochemical, luminescence, single concentration | 6,200 compounds, 69% hits | recombinant SENP7, Z-RLRGG-aminoluciferin luminescence, 40 min | shares compounds with SENP7 inh | inhibition, % at 12.5 µM | AID 488917, 2010
Casp3 SENP sel – caspase-3 protease inhibitors, confirmation, selectivity assay for SENP inhibitor project, biochemical, single concentration | shares compounds with SENP7 inh | purified caspase-3, Z-DEVD-aminoluciferin luminescence, 60 min | inhibition, % at 12.5 µM | 6,200 compounds, 60% hits;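 active = mean inhibition above about 50%, limit read from the data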;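 note: plate controls were enzyme with DMSO for no effect and wells without caspase-3 for full effect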
Luc interf – luminescence interference (SENP counter-screen); shares compounds with SENP7 inh; Pre-incubated SENP8/Z-RLRGG-aminoluciferin, luciferase luminescence interference; inhibition, % at 12.5 µM; 6,200 compounds, 39% hits;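 active = mean inhibition above about 50% when retested at one dose, limit read from the data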;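 note: plate controls were DMSO wells with completed reaction for no effect and substrate without enzyme for full effect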
* = called active by the depositor; i = inactive; · = no result given.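 Rule for the calls, unless noted: active = mean inhibition above about 50% in the one-dose retest (limit read from the data); inactive = the rest.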

SMILES	SENP8 block-1	UBC13 inh	SENP8 block-2	SENP6 block	SENP7 inh	Apaf1 inhib	SENP8 conf	SENP6 conf	SENP7 confirm	Casp3 SENP sel	Luc interf
Cc1ccc(Nc2nc3ccccc3s2)c(C)c1	62*	-1	17	7	79*	15	77*	73*	91*	54*	67*
CSc1cccc(NC(=O)/C=C/c2ccco2)c1	-6	-17	-23	-4	-4	12	·	·	·	·	·
CCC(C)COC(=O)c1ccc(C(=O)O)cc1 (stereo not drawn)	26	-10	26	62*	2	2	42	45	81*	86*	70*
CN(C)S(=O)(=O)c1cccc(C(=O)Nc2ccc(Cl)cn2)c1	-15	2	2	-15	-10	-6	·	·	·	·	·
COc1ccc(NCc2nc3ccccc3n2CCOc2ccccc2)cc1	-5	-29	17	12	17	15	·	·	·	·	·
c1ccc(-c2noc(-c3ccncc3)n2)nc1	79*	3	6	81*	4	-3	81*	82*	96*	96*	83*
COc1cc(NC(=O)Nc2cccc(Cl)c2)c(C(=O)O)cc1OC	-2	5	i	-20	-3	12	·	·	·	·	·
CCc1nc2ccc(C(=O)NCCc3c[nH]c4ccccc34)cn2c1N(C)CCCc1ccccc1	·	·	9	·	·	·	·	·	·	·	·
Cc1ccc(CN=c2c([N+](=O)[O-])nn(-c3ccc4c(c3)OCCO4)n2O)cc1	16	-8	21	59*	35	-2	20	30	58*	14	6
Cc1ccccc1NC(=O)Nc1ccc2c(c1)OCO2	79*	-6	6	91*	96*	-3	23	74*	25	92*	2
Cc1nc(NC(=O)c2cc3ccccc3o2)sc1C	89*	-7	-27	89*	90*	12	71*	91*	100*	93*	33
Cc1ccc(-c2nnc(-c3ccccc3)o2)cc1Br	28	-6	4	59*	75*	18	20	19	24	41	9
COCCCN(Cc1cc(OC)c(OC)c(OC)c1)C(=S)Nc1cccc(SC)c1	·	·	7	·	·	·	·	·	·	·	·
COc1cc(OC)cc(C(=O)OCC(=O)c2cc(C)n(CC3CCCO3)c2C)c1 (stereo not drawn)	48	9	0	68*	22	3	57*	49	79*	53*	3
Cc1ccc(C(=O)/C=C/Nc2ccc([N+](=O)[O-])cc2Br)cc1	-2	-27	-18	-14	3	3	·	·	·	·	·
Cc1cccc(NC(=O)c2cc(-c3ccc(C)c(C)c3O)n[nH]2)c1	20	-6	31	40	86*	1	8	15	95*	59*	54*
Cc1cc(=O)[nH]c(N/N=C/c2cc(C)n(-c3ccccc3)c2C)n1	36	-12	-263	66*	13	2	66*	64*	87*	76*	16
Cc1ccc(/C(N)=N/OC(=O)c2ccc(F)cc2)cc1	18	13	7	40	61*	-16	0	25	69*	62*	25
S=C(Nc1ccc2nsnc2c1)N1CCCCC1	·	·	-16	·	·	·	·	·	·	·	·
COc1ccc(C(=O)Nc2cc(Cl)ccc2OC(=O)c2ccc(OC)cc2)cc1	33	0	4	57*	55*	-2	11	12	35	54*	16
CCOC(=O)[C@]12CCCC=C1N(Cc1ccco1)C(=O)[C@H](CC(=O)NCc1cccs1)C2	·	·	4	·	·	·	·	·	·	·	·
O=C(O)c1ccc(OC2CSC2)cc1	40	-4	22	52*	-1	3	55*	54*	26	13	38
c1coc(C2=Nc3cccc4cccc(c34)N2)c1	14	-75	36	50*	5	14	-22	-6	-9	-8	-3
CCc1ccc2oc(-c3cc(N)ccc3O)nc2c1	94*	26	-138	97*	92*	6	68*	94*	99*	86*	16
Cc1cccc(/C(N)=N/OC(=O)c2ccc(Cl)cc2Cl)c1	97*	-1	15	94*	98*	-7	99*	100*	103*	99*	96*
SMILES	SENP8 block-1	UBC13 inh	SENP8 block-2	SENP6 block	SENP7 inh	Apaf1 inhib	SENP8 conf	SENP6 conf	SENP7 confirm	Casp3 SENP sel	Luc interf
COc1ccc(S(=O)(=O)Nc2ccc3c(c2)OCO3)cc1	-3	2	20	-7	4	0	·	·	·	·	·
CCCC1=NN(c2ccc([N+](=O)[O-])cc2)C(=O)/C1=C\N(C)C	95*	-21	52*	95*	96*	10	97*	97*	102*	97*	97*
O=C(COC(=O)c1ccccc1[N+](=O)[O-])c1ccc(C2CCCCC2)cc1	89*	0	12	90*	98*	0	12	77*	52*	79*	16
N=C1S/C(=C\c2ccco2)C(=O)N1c1ccc2c(c1)OCO2	-8	-16	19	-29	3	8	·	·	·	·	·
CCN(CC)CCCNC(=O)c1cc2c(-c3ccc(Cl)cc3)nn(C)c2s1	4	39	-149	-13	-2	38	·	·	·	·	·
O=C(Nc1ccccc1)Nc1cccn(Cc2c(F)cccc2Cl)c1=O	55*	2	-233	58*	13	15	17	49	92*	50*	14
O=C(/C=C/c1cccc(F)c1)OCC(=O)N1CCCc2ccccc21	-9	-1	6	8	-6	8	·	·	·	·	·
O=C(Nc1ccc(Cl)cc1[N+](=O)[O-])c1ccc2c(c1)OCCO2	-16	-6	9	17	64*	-1	15	10	8	6	-5
